# Key:
# Type in all cases: functional
# Bacillus thuringiensis = experiment: Antibacterial activity against Bacillus thuringiensis MTCC 6941 assessed as growth inhibition at 100 ug/disk after 24 hr by disk diffusion method; settings: MTCC 6941, 24 h, read-out: DIZ
# Outline: (§1)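 Disk diffusion on nutrient agar. Strains kept on NA slants at 37 °C and subcultured in nutrient broth before testing. A log-phase culture was spread on solidified medium, and sterile disks were loaded with compound from DMSO stock. DMSO served as control, with commercial antibiotics for reference. Plates ran 24 h at 37 °C, and inhibition zones (mm) were read in quadruplicate.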
# [1] = system: Radical scavenging activity; experiment: Antioxidant activity assessed as DPPH free radical scavenging activity at 80 ug/mL after 20 min by UV-Vis spectrophotometric analysis
# Outline: (§2)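 DPPH radical scavenging: samples were held at room temperature for 20 min in the dark, and absorbance was read at 517 nm. The control contained DMSO without compound, and methanol was used for baseline correction. Scavenging percentage was calculated from the absorbances.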
# Athelia rolfsii = experiment: Antifungal activity against Athelia rolfsii ITCC 6181 by food poisoning method; settings: Agroathelia rolfsii
# Outline: (§3)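 Poisoned food technique on PDA at several concentrations. A 5 mm mycelial plug from the growing edge of a 2-week-old colony was placed inoculum-side down at the plate centre. Plates incubated at 27 °C until control growth was nearly complete. Colony diameter measured, percent inhibition calculated against control, LC50 derived. Four replicates per treatment.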
# [2] = system: Radical scavenging activity; experiment: Antioxidant activity assessed as DPPH free radical scavenging activity at 40 ug/mL after 20 min by UV-Vis spectrophotometric analysis; outline: as §2
# [3] = system: Radical scavenging activity; experiment: Antioxidant activity assessed as DPPH free radical scavenging activity at 300 ug/mL after 20 min by UV-Vis spectrophotometric analysis; outline: as §2
# Dickeya chrysanthemi = experiment: Antibacterial activity against Erwinia chrysanthemi ITCC B-40 assessed as as growth inhibition at 100 ug/disk after 24 hr by disk diffusion method; settings: ITCC B-40, 24 h, read-out: DIZ; outline: as §1
# [4] = system: Radical scavenging activity; experiment: Antioxidant activity assessed as DPPH free radical scavenging activity at 400 ug/mL after 20 min by UV-Vis spectrophotometric analysis; outline: as §2
# Pseudomonas aeruginosa = experiment: Antibacterial activity against Pseudomonas aeruginosa MTCC 2581 assessed as growth inhibition at 100 ug/disk after 24 hr by disk diffusion method; settings: MTCC 2581, 24 h, read-out: DIZ; outline: as §1
# Xanthomonas oryzae = experiment: Antibacterial activity against Xanthomonas oryzae ITCC B-47 assessed as as growth inhibition at 100 ug/disk after 24 hr by disk diffusion method; settings: ITCC B-47, 24 h, read-out: DIZ
# Staphylococcus aureus = experiment: Antibacterial activity against Staphylococcus aureus MTCC 3160 assessed as growth inhibition at 100 ug/disk after 24 hr by disk diffusion method; settings: MTCC 3160, 24 h, read-out: DIZ; outline: as §1
# [5] = system: Radical scavenging activity; experiment: Antioxidant activity assessed as DPPH free radical scavenging activity at 500 ug/mL after 20 min by UV-Vis spectrophotometric analysis; outline: as §2
# Bacillus pumilus = experiment: Antibacterial activity against Bacillus pumilus MTCC 2466 assessed as growth inhibition at 100 ug/disk after 24 hr by disk diffusion method; settings: MTCC 2466, 24 h, read-out: DIZ; outline: as §1
# [6] = system: Radical scavenging activity; experiment: Antioxidant activity assessed as DPPH free radical scavenging activity at 60 ug/mL after 20 min by UV-Vis spectrophotometric analysis; outline: as §2
# Rhizoctonia solani = experiment: Antifungal activity against Rhizoctonia solani ITCC 5563 by food poisoning method; outline: as §3
# Klebsiella pneumoniae = experiment: Antibacterial activity against Klebsiella pneumoniae MTCC 7028 assessed as growth inhibition at 100 ug/disk after 24 hr by disk diffusion method; settings: MTCC 7028, 24 h, read-out: DIZ; outline: as §1
# [7] = system: Radical scavenging activity; experiment: Antioxidant activity assessed as DPPH free radical scavenging activity after 20 min by UV-Vis spectrophotometric analysis; parameters: concentration or dose not given beside the values; outline: as §2
# [8] = system: Radical scavenging activity; experiment: Antioxidant activity assessed as DPPH free radical scavenging activity at 200 ug/mL after 20 min by UV-Vis spectrophotometric analysis; outline: as §2
# [9] = system: Radical scavenging activity; experiment: Antioxidant activity assessed as DPPH free radical scavenging activity at 20 ug/mL after 20 min by UV-Vis spectrophotometric analysis; outline: as §2
# [10] = system: Radical scavenging activity; experiment: Antioxidant activity assessed as DPPH free radical scavenging activity at 10 ug/mL after 20 min by UV-Vis spectrophotometric analysis; outline: as §2
# [11] = system: Radical scavenging activity; experiment: Antioxidant activity assessed as DPPH free radical scavenging activity at 100 ug/mL after 20 min by UV-Vis spectrophotometric analysis; outline: as §2
Compound,zone of inhibition at 100 µg/disc (Bacillus thuringiensis),LC50 (Athelia rolfsii),zone of inhibition at 100 µg/disc (Dickeya chrysanthemi),zone of inhibition at 100 µg/disc (Pseudomonas aeruginosa),zone of inhibition at 100 µg/disc (Xanthomonas oryzae),zone of inhibition at 100 µg/disc (Staphylococcus aureus),zone of inhibition at 100 µg/disc (Bacillus pumilus),LC50 (Rhizoctonia solani),zone of inhibition at 100 µg/disc (Klebsiella pneumoniae),Activity [7],also measured
Oc1[nH]nc2c1C(c1ccccc1)CC(c1ccccc1)=C2 (stereo not given),0 mm,873 µg/mL,0 mm,0 mm,0 mm,0 mm,0 mm,802 µg/mL,10 mm,40.3%,Activity [1]: 67.3%; Activity [2]: 40.3%; Activity [3]: 89%; Activity [4]: 89.1%; Activity [5]: 89.2%; Activity [6]: 62.5%; IC50 [7]: 58.28 µg/mL; Activity [8]: 90.6%; Activity [9]: 10.9%; Activity [10]: 9.1%; Activity [11]: 73.3%
CCOC(=O)C1C(=O)C=C(c2ccc(F)cc2)CC1c1cccc([N+](=O)[O-])c1 (stereo not given),0 mm,285 µg/mL,10 mm,0 mm,0 mm,0 mm,0 mm,157 µg/mL,0 mm,4.23%,–
CCOC(=O)C1C(=O)C=C(c2ccccc2)CC1c1ccc(C)cc1 (stereo not given),0 mm,316 µg/mL,0 mm,0 mm,0 mm,0 mm,0 mm,233 µg/mL,5 mm,4.17%,–
CCOC(=O)C1C(=O)C=C(c2ccc(C)cc2)CC1c1ccc(OC)c(OC)c1 (stereo not given),0 mm,317 µg/mL,0 mm,0 mm,0 mm,0 mm,0 mm,189 µg/mL,0 mm,7.38%,–
CCOC(=O)C1C(=O)C=C(c2ccc(OC)c(OC)c2)CC1c1ccc(OC)cc1 (stereo not given),0 mm,504 µg/mL,10 mm,0 mm,0 mm,0 mm,0 mm,–,0 mm,11.3%,–
CCOC(=O)C1C(=O)C=C(c2ccc(F)cc2)CC1c1ccccc1 (stereo not given),0 mm,319 µg/mL,10 mm,0 mm,0 mm,0 mm,0 mm,35 µg/mL,10 mm,3.86%,–
CCOC(=O)C1C(=O)C=C(c2ccc(C)cc2)CC1c1ccc(C)cc1 (stereo not given),0 mm,321 µg/mL,0 mm,10 mm,0 mm,0 mm,0 mm,231 µg/mL,5 mm,3.54%,–
"Cc1ccc(/C=C/C(=O)c2ccc(C)cc2)cc1 [4,4'-DIMETHYLCHALCONE]",0 mm,549 µg/mL,0 mm,0 mm,0 mm,0 mm,0 mm,635 µg/mL,0 mm,1.19%,–
CCOC(=O)C1C(=O)C=C(c2ccc(OC)cc2)CC1c1ccc(OC)c(OC)c1 (stereo not given),0 mm,315 µg/mL,0 mm,0 mm,0 mm,0 mm,0 mm,34 µg/mL,0 mm,4.71%,–

# Reference: ChEMBL document CHEMBL3045565, “Microwave synthesis, characterization and bio-efficacy evaluation of novel chalcone based 6-carbethoxy-2-cyclohexen-1-one and 2H-indazol-3-ol derivatives” (Eur J Med Chem, 2013)
